Assays:
[1] = test system: Human alphaherpesvirus 1; assay: Antiviral activity against HSV1 F VR 733 infected in African green monkey Vero cells assessed as inhibition of virus-induced cytopathic effect; assay type: functional, organism-based; conditions: Human alphaherpesvirus 1, Strain F ATCC VR 733, Vero
[2] = Cytotoxicity against African green monkey Vero cells measured after 48 hrs; assay type: cell-based; conditions: chlorocebus sabaeus, read-out: TC50
How it was run: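 TC50 is the concentration that inhibits Vero cell growth by 50%. It is used with the antiviral IC50 to give a selectivity index (TC50/IC50).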

[3] = Selectivity index, ratio of TC50 for African green monkey Vero cells to IC50 for HSV1 strain F VR 733 infected in African green monkey Vero cells; assay type: toxicity; conditions: read-out: Selectivity Index
How it was run: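 Calculated as TC50/IC50 in Vero cells. TC50 is the cytotoxic concentration that inhibits Vero cell growth by 50%. No SI was assigned where it could not be determined under the test conditions.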

[4] = test system: Influenza A virus; assay: Antiviral activity against Influenza A virus A/95-359 infected in MDCK cells assessed as inhibition of virus-induced cytopathic effect; assay type: functional, organism-based; conditions: A/95-359, MDCK
How it was run: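 MDCK cells; IC50 given as the mean of three independent determinations.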

[5] = Cytotoxicity against MDCK cells measured after 48 hrs; assay type: cell-based, Canis lupus familiaris; conditions: dog, read-out: TC50
How it was run: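 TC50 is the concentration that inhibits MDCK cell growth by 50%, reported as the mean of three independent determinations. It is paired with the anti-influenza A IC50 to give a selectivity index (TC50/IC50).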

[6] = Selectivity index, ratio of TC50 for MDCK cells to IC50 for Influenza A virus A/95-359 infected in MDCK cells; assay type: toxicity, cell-based; conditions: dog, read-out: Selectivity Index
How it was run: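 Ratio of TC50 to IC50, both in MDCK cells. TC50 is the concentration that inhibits MDCK cell growth by 50%. Values are means of three independent determinations. No SI was assigned where it could not be determined under the test conditions.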

| Compound | IC50 [1] | CC50 at 48 h [2] | selectivity ratio [3] | IC50 [4] | CC50 at 48 h [5] | selectivity ratio [6] |
| --- | --- | --- | --- | --- | --- | --- |
| Cc1ccc2c(c1C)C1=CC[C@@H]3[C@@]4(C)C[C@@H](O)[C@H](O)[C@@](C)(CO)[C@@H]4CC[C@@]3(C)[C@]1(C)CC2 | 0.41 µM | 1.78 µM | 4.3 | 1.23 µM | 3.7 µM | 3 |
| CC1=C2C3=CC[C@@H]4[C@@]5(C)C[C@@H](O)[C@@H](O)[C@@](C)(CO)[C@@H]5CC[C@@]4(C)[C@]3(C)CC[C@@]23CC[C@]1(C)OO3 | 6.41 µM | 23.1 µM | 3.6 | > 33.3 µM | 57.7 µM | – |
| CC(=O)CCC1=C(C(C)=O)C2=CC[C@@H]3[C@@]4(C)C[C@@H](O)[C@@H](O)[C@](C)(CO)[C@@H]4CC[C@@]3(C)[C@]2(C)CC1 | > 33.3 µM | 69.3 µM | – | > 33.3 µM | > 100 µM | – |
| Cc1ccc2c(c1C)C1=CC[C@@H]3[C@@]4(C)[C@H](O)[C@@H](O)[C@@H](O)[C@@](C)(CO)[C@@H]4CC[C@@]3(C)[C@]1(C)CC2 | > 0.41 µM | 1.78 µM | – | > 1.23 µM | 2.57 µM | – |
| Cc1ccc2c(c1C)C1=CC[C@@H]3[C@@]4(C)C[C@@H](O)[C@@H](O)[C@](C)(CO)[C@@H]4CC[C@@]3(C)[C@]1(C)CC2 | > 1.23 µM | 3.7 µM | – | > 3.7 µM | 7.7 µM | – |
| CC1=C2C3=CC[C@@H]4[C@@]5(C)CC[C@@H](O)[C@@](C)(CO)[C@@H]5CC[C@@]4(C)[C@]3(C)CC[C@@]23CC[C@]1(C)OO3 | > 11.1 µM | 57.7 µM | – | > 11.1 µM | 19.2 µM | – |
| CC1=C2C3=CC[C@@H]4[C@@]5(C)CC[C@@H](O)[C@](C)(CO)[C@@H]5CC[C@@]4(C)[C@]3(C)CC[C@]23CC[C@@]1(C)OO3 | > 11.1 µM | 33.3 µM | – | > 11.1 µM | 19.2 µM | – |
| Cc1ccc2c(c1C)C1=CC[C@@H]3[C@@]4(C)CC[C@@H](O)[C@](C)(CO)[C@@H]4CC[C@@]3(C)[C@]1(C)CC2 | > 1.23 µM | 5.34 µM | – | > 11.1 µM | 19.2 µM | – |
| Cc1ccc2c(c1C)C1=CC[C@@H]3[C@@]4(C)[C@H](O)C[C@@H](O)[C@](C)(CO)[C@@H]4CC[C@@]3(C)[C@]1(C)CC2 | > 3.7 µM | 11.1 µM | – | > 3.7 µM | 16 µM | – |
| CCOC(=O)C1=C[C@@H](OC(CC)CC)[C@H](NC(C)=O)[C@@H](N)C1 [OSELTAMIVIR] | – | – | – | 1.63 µM | – | – |
| Nc1nc2c(ncn2COCCO)c(=O)[nH]1 [ACYCLOVIR] | 0.41 µM | > 100 µM | > 244 | – | – | – |
